Assay results as given in article PMC4351130 (Nature structural & molecular biology, 2015).

Columns and labels:
human δ-OR = test: δ-OR β-arrestin recruitment Tango assay; assay type: cell-based; details: normalized to DADLE, N = 3 in quadruplicate, Supplementary Fig. 5
How it was run: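 Modified Tango β-arrestin recruitment format at human δ-OR. Values are mean ± SEM from three independent experiments, each run in quadruplicate.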

δ-OR = details: cited from earlier work
μ-OR = details: cited from earlier work
[1] = co-administration with morphine; cited from earlier work
[2] = molecular target: double δ-OR mutant Leu300^7.35Trp - Trp284^6.58Lys (human) (UniProt P41143)

## H-Dmt(1)-Tic(2)-Phe(3)-Phe(4)-NH2 [DIPP-NH2]
Human δ-OR
  Agonist activity at δ-OR, β-arrestin pathway: weak partial agonist activity
δ-OR
  Functional activity in mouse vas deferens assay: δ-OR antagonist
μ-OR
  Functional activity in guinea pig ileum assay: μ-OR agonist

## Oc1ccc2c3c1O[C@H]1c4[nH]c5ccccc5c4C[C@@]4(O)[C@@H](C2)N(CC2CC2)CC[C@]314 [naltrindole]
[1]
  Effect on development of morphine-induced tolerance and dependence: prevent the development of morphine-induced tolerance and dependence

## DIPP-NH2, H-Dmt(1)-Tic(2)-Phe(3)-Phe(4)-NH2 (peptide)
[2]
  fold decrease in affinity against the unmutated receptor: > 100 fold
